Measurements published in ChEMBL document CHEMBL2034980, “N⁴-Phenyl-substituted 2-acetylpyridine thiosemicarbazones: cytotoxicity against human tumor cells, structure-activity relationship studies and investigation on the mechanism of action” (Bioorg Med Chem, 2012).
Calls of active or inactive are those of the source. The rule behind the calls is not given here.

Experiments:
MCF7 [1] = experiment: Induction of apoptosis in human MCF7 cells assessed as irregularities in cellular shape at 1 uM after 48 hrs by DAPI staining; assay type: functional, cell-based
T98G [2] = experiment: Induction of apoptosis in human T98G cells assessed as membrane blebbing at 1 uM after 48 hrs […]; assay type: functional, cell-based
T98G [3] = experiment: Induction of apoptosis in human T98G cells assessed as chromatin condensation at 1 uM after 48 hrs by acridine orange/ethidium bromide staining-based microscopy; assay type: functional, cell-based
How it was run: (§1)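 After 48 h at 1 μM, cells were incubated for 15 min in serum-free medium containing 1 μg mL⁻¹ acridine orange and 1 μg mL⁻¹ ethidium bromide. The medium was removed and cells imaged by inverted fluorescence microscopy (530–650 nm). Green/orange nuclear patterns and acidic cytoplasmic vacuoles were scored.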

MCF7 [4] = experiment: Induction of apoptosis in human MCF7 cells assessed as chromatin condensation at 1 uM after 48 hrs by acridine orange/ethidium bromide staining-based microscopy; assay type: functional, cell-based; how it was run: as §1
U-87MG ATCC [5] = experiment: Induction of apoptosis in human U87 cells assessed as chromatin condensation at 1 uM after 48 hrs by acridine orange/ethidium bromide staining-based microscopy; assay type: functional, cell-based; how it was run: as §1
U-87MG ATCC [6] = experiment: Induction of apoptosis in human U87 cells assessed as membrane blebbing at 1 uM after 48 hrs by DAPI staining; assay type: functional, cell-based
T98G [7] = experiment: Induction of apoptosis in human T98G cells assessed as appearance of autophagolysosomes at 1 uM after 48 hrs by acridine orange/ethidium bromide staining-based microscopy; assay type: functional, cell-based; how it was run: as §1
MCF7 [8] = experiment: Induction of apoptosis in human MCF7 cells assessed as DNA fragmentation at 1 uM after 48 hrs by DAPI staining; assay type: functional, cell-based
How it was run: (§2)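 Cells were treated at 1 μM for 48 h, washed in PBS and fixed in 70% methanol for 30 min at room temperature. They were stained with 0.4 μg mL⁻¹ DAPI for 1 h in the dark, and nuclear condensation and fragmentation were scored by fluorescence microscopy (385–410 nm).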

[9] = (§3) Cytotoxicity against human U87 cells expressing wild-type p53 after 48 hrs by MTT assay; assay type: functional, cell-based, U-87MG ATCC; settings: U-87 MG, read-out: IC50
How it was run: (§4)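 MTT assay. Cells were grown in DMEM with 10% FBS and penicillin/streptomycin at 37 °C under 5% CO2, seeded at 1–2×10^3 cells/well and treated 12 h later with 1×10^-12 to 1×10^-5 M ([…] from DMSO stock, final DMSO <0.5%) for 48 h. MTT was added at 0.5 mg mL⁻¹, formazan dissolved in DMSO and read at 570 nm. IC50 is the concentration giving 50% cytotoxicity. Quadruplicates, ≥3 independent experiments.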

U-87MG ATCC [10] = experiment: as §3; assay type: functional, cell-based; how it was run: as §4
T98G [11] = experiment: Cytotoxicity against human T98G cells expressing mutant p53 after 48 hrs by MTT assay; assay type: functional, cell-based; settings: for IC50: read-out: IC50; how it was run: as §4
U-87MG ATCC [12] = experiment: Induction of apoptosis in human U87 cells assessed as DNA fragmentation at 1 uM after 48 hrs by DAPI staining; assay type: functional, cell-based; how it was run: as §2
MCF7 [13] = experiment: Cytotoxicity against human MCF7 cells after 48 hrs by MTT assay; assay type: functional, cell-based; settings: for IC50: MCF7, 48 h, read-out: IC50; how it was run: as §4
MCF7 [14] = experiment: Induction of apoptosis in human MCF7 cells assessed as membrane blebbing at 1 uM after 48 hrs by DAPI staining; assay type: functional, cell-based
U-87MG ATCC [15] = experiment: Induction of apoptosis in human U87 cells assessed as appearance of autophagolysosomes at 1 uM after 48 hrs by acridine orange/ethidium bromide staining-based microscopy; assay type: functional, cell-based; how it was run: as §1
U-87MG ATCC [16] = experiment: Induction of apoptosis in human U87 cells assessed as cell shrinkage at 1 uM after 48 hrs by DAPI staining; assay type: functional, cell-based
U-87MG ATCC [17] = experiment: Induction of apoptosis in human U87 cells assessed as chromatin condensation at 1 uM after 48 hrs by DAPI staining; assay type: functional, cell-based; how it was run: as §2
MCF7 [18] = experiment: Induction of apoptosis in human MCF7 cells assessed as appearance of autophagolysosomes at 1 uM after 48 hrs by acridine orange/ethidium bromide staining-based microscopy; assay type: functional, cell-based; how it was run: as §1
T98G [19] = experiment: Induction of apoptosis in human T98G cells assessed as cell shrinkage at 1 uM after 48 hrs by DAPI staining; assay type: functional, cell-based
[20] = Haemolytic activity in human RBC after 1 hr by photometry; assay type: ADME, cell-based; settings: Erythrocyte
How it was run: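 Human EDTA blood was spun at 700xg for 10 min and the erythrocytes washed three times in cold PBS pH 7.4, then resuspended in it. Cells were incubated with varying compound concentrations for 1 h at 37 °C with shaking. After centrifugation, released haemoglobin was read at 540 nm to give the IC50. Mean ± SD, n = 4.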

T98G [21] = experiment: Induction of apoptosis in human T98G cells assessed as DNA fragmentation at 1 uM after 48 hrs by DAPI staining; assay type: functional, cell-based; how it was run: as §2
MCF7 [22] = experiment: Induction of apoptosis in human MCF7 cells assessed as cell shrinkage at 1 uM after 48 hrs by DAPI staining; assay type: functional, cell-based
U-87MG ATCC [23] = experiment: Induction of apoptosis in human U87 cells assessed as irregularities in cellular shape at 1 uM after 48 hrs by DAPI staining; assay type: functional, cell-based
T98G [24] = experiment: Induction of apoptosis in human T98G cells assessed as irregularities in cellular shape at 1 uM after 48 hrs by DAPI staining; assay type: functional, cell-based
T98G [25] = experiment: Induction of apoptosis in human T98G cells assessed as chromatin condensation at 1 uM after 48 hrs by DAPI staining; assay type: functional, cell-based; how it was run: as §2
MCF7 [26] = experiment: Induction of apoptosis in human MCF7 cells assessed as chromatin condensation at 1 uM after 48 hrs by DAPI staining; assay type: functional, cell-based; how it was run: as §2

| SMILES | Activity (MCF7 [1]) | Activity (T98G [2]) | Activity (T98G [3]) | Activity (MCF7 [4]) | Activity (U-87MG ATCC [5]) | Activity (U-87MG ATCC [6]) | Activity (T98G [7]) | Activity (MCF7 [8]) | IC50 [9] [nM] | Activity (U-87MG ATCC [10]) | Activity (T98G [11]) | IC50 (T98G [11]) [nM] | Activity (U-87MG ATCC [12]) | Activity (MCF7 [13]) | IC50 (MCF7 [13]) [nM] | Activity (MCF7 [14]) | Activity (U-87MG ATCC [15]) | Activity (U-87MG ATCC [16]) | Activity (U-87MG ATCC [17]) | Activity (MCF7 [18]) | further results |
| --- | --- | --- | --- | --- | --- | --- | --- | --- | --- | --- | --- | --- | --- | --- | --- | --- | --- | --- | --- | --- | --- |
| CC(=NNC(=S)Nc1ccccc1I)c1ccccn1 (mixture of isomers) | Active | Active | Active | Active | Active | Active | Active | Active | 6.1 | Dose-dependent effect | Dose-dependent effect | 8.1 | Active | Dose-dependent effect | 4.1 | Active | Active | Active | Active | Active | Activity (T98G [19]): Active; IC50 [20]: > 10000 nM; Activity (T98G [21]): Active; Activity (MCF7 [22]): Active; Activity (U-87MG ATCC [23]): Active; Activity (T98G [24]): Active; Activity (T98G [25]): Active; Activity (MCF7 [26]): Active |
| CC(=NNC(=S)Nc1cccc(F)c1)c1ccccn1 (mixture of isomers) | Active | Active | Active | Active | Active | Active | Active | Active | 18 | Dose-dependent effect | Dose-dependent effect | 12 | Active | Dose-dependent effect | 9 | Active | Active | Active | Active | Active | Activity (T98G [19]): Active; IC50 [20]: > 10000 nM; Activity (T98G [21]): Active; Activity (MCF7 [22]): Active; Activity (U-87MG ATCC [23]): Active; Activity (T98G [24]): Active; Activity (T98G [25]): Active; Activity (MCF7 [26]): Active |
| CC(=NNC(=S)Nc1ccc(I)cc1)c1ccccn1 (mixture of isomers) | Active | Active | Active | Active | Active | Active | Active | Active | 59 | Dose-dependent effect | Dose-dependent effect | 64 | Active | Dose-dependent effect | 6.6 | Active | Active | Active | Active | Active | Activity (T98G [19]): Active; IC50 [20]: > 10000 nM; Activity (T98G [21]): Active; Activity (MCF7 [22]): Active; Activity (U-87MG ATCC [23]): Active; Activity (T98G [24]): Active; Activity (T98G [25]): Active; Activity (MCF7 [26]): Active |
